Assays:
[1] = Plasma clearance in rat; type: ADME, organism-based
How it was run: (§1)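 Rats; plasma concentration–time data of test compound from two to three separate animals, analysed noncompartmentally for half-life and clearance.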

[2] = Half life period in rat; type: ADME, organism-based; conditions: in vivo; how it was run: as §1
[3] = target: T1, Integrin alpha-V/beta-3 (Homo sapiens, UniProt P05106+P06756); test: HEK cell adhesion mediated by alpha v beta 3 integrin; type: functional, cell-based, HEK293
How it was run: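 HEK 293 cells transfected with human αvβ3; inhibition of their adhesion to purified human vitronectin measured. IC50 as the mean of two experiments run in triplicate, with an internal standard.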

[4] = Oral bioavailability in rat; type: ADME, organism-based; conditions: in vivo
How it was run: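 Rat iv and po dosing; plasma concentration–time data from two to three animals; oral bioavailability calculated from dose-normalized iv and po AUC values.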

[5] = target: Integrin alpha-IIb/beta-3 (Homo sapiens, UniProt P05106+P08514); test: Binding affinity for alpha IIb beta-3 integrin; type: protein-complex assay
How it was run: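 Human αIIbβ3 competition binding, 3H-SK&F 107260 as the displaced radioligand; Ki averaged over two to three separate experiments.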

[6] = target: T1, Integrin alpha-V/beta-3; test: Binding affinity for Vitronectin receptor (alpha V beta 3); type: protein-complex assay
How it was run: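 Competition binding to human αvβ3 with displacement of 3H-SK&F 107260; Ki from the mean of two to three separate experiments.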

Chain of Integrin alpha-IIb/beta-3 (P05106 27-788 limits assumed): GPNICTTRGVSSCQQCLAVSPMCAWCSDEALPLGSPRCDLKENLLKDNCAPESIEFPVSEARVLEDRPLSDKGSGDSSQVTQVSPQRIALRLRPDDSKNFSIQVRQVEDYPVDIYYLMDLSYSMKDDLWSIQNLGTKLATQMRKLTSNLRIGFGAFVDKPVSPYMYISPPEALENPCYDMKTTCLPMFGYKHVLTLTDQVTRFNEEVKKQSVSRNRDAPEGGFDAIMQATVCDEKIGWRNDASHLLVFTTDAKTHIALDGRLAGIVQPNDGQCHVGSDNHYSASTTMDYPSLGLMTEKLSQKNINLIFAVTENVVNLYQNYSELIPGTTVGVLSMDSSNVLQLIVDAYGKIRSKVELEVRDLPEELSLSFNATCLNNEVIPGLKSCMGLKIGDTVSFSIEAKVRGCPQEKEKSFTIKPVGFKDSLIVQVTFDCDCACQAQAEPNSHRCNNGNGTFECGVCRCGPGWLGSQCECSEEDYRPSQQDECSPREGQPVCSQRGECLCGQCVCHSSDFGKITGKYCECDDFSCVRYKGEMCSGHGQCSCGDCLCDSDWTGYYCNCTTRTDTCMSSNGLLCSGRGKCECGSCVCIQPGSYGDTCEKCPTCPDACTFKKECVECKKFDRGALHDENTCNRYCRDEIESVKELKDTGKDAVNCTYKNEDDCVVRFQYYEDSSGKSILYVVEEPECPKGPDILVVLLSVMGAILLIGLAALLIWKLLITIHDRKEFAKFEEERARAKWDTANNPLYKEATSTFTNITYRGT
Chain of Integrin alpha-IIb/beta-3 (P08514 32-887 limits assumed): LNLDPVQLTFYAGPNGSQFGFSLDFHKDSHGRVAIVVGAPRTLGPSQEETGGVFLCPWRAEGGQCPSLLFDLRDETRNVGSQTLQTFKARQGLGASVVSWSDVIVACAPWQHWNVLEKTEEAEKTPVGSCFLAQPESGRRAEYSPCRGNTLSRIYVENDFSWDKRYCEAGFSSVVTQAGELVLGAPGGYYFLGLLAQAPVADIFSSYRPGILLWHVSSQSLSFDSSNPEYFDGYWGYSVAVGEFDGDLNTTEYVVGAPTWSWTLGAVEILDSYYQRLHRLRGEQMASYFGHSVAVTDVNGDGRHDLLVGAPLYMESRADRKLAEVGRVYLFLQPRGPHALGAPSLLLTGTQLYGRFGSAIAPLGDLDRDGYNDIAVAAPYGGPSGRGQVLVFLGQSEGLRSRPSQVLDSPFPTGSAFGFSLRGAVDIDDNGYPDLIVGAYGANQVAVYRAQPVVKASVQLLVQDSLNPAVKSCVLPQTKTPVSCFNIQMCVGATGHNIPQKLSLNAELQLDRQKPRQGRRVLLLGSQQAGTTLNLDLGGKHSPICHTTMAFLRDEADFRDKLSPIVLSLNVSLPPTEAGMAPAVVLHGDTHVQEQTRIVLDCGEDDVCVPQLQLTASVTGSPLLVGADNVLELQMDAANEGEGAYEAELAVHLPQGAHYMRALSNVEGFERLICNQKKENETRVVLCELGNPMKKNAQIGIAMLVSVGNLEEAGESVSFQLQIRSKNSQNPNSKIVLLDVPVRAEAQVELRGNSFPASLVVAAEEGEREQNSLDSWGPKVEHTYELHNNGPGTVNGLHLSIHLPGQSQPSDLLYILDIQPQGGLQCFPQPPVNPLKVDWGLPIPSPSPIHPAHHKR
Chain of Integrin alpha-IIb/beta-3 (P08514 891-1039 limits assumed): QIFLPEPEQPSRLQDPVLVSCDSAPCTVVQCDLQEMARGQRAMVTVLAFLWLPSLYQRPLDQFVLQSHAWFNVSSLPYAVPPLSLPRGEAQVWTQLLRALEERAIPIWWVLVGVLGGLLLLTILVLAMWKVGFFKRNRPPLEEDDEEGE
T1 sequence (P05106 27-788 limits assumed): as the sequence (P05106 27-788 limits assumed) above
T1 sequence (P06756 31-889 limits assumed): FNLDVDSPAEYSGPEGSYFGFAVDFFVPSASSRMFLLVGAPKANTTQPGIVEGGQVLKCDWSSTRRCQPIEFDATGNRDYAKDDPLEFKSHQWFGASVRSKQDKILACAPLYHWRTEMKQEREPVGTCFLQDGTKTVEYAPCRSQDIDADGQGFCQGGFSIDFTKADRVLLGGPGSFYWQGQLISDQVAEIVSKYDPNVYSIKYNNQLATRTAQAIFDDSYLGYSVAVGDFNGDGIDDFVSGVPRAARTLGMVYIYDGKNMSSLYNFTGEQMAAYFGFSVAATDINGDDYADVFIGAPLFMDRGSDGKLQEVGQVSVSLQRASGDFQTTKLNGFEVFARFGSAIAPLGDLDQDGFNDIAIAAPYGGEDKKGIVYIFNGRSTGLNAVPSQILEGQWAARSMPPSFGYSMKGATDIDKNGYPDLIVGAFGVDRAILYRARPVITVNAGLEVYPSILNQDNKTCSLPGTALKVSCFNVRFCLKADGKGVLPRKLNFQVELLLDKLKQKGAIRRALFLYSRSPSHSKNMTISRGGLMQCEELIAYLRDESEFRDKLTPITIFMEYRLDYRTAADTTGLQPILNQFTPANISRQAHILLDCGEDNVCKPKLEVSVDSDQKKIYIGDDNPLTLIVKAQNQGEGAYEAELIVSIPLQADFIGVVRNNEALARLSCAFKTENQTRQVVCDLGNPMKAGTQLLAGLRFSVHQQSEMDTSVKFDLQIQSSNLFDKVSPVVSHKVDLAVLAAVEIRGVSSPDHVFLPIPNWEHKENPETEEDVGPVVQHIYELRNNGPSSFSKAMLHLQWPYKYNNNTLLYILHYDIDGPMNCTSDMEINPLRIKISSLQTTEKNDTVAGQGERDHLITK
T1 sequence (P06756 891-1048 limits assumed): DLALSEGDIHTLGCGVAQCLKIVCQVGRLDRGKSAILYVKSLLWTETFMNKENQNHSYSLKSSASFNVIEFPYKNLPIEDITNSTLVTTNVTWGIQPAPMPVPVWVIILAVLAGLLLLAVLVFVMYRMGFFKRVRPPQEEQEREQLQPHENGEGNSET

Row | Structure (SMILES) | clearance [1] [mL/min/kg] | half-life [2] [min] | IC50 [3] [µM] | bioavailability [4] [%] | Ki [5] [µM] | Ki [6] [µM]
1 | O=C(O)C[C@@H]1Cc2ccc(OCCCNc3ccccn3)cc2Cc2ccccc21 | 4 | 192 |  |  |  | 
2 | O=C(O)CC1Cc2ccc(OCCCNc3ccccn3)cc2CN(CC(F)(F)F)C1=O (stereo unspecified) | 63 | 25 | 0.053 | 19 | 9 | 0.0013
3 | O=C(O)C[C@H]1Cc2ccc(OCCCNc3ccccn3)cc2CN(CC(F)(F)F)C1=O | 60 | 19 | 0.39 | 4 |  | 0.02

Other lines, results leading:

Row | clearance [1] [mL/min/kg] | half-life [2] [min] | IC50 [3] [µM] | bioavailability [4] [%] | Ki [5] [µM] | Ki [6] [µM] | Structure (SMILES)
4 | 50 | 16 | 0.075 | 9 | 30 | 0.0019 | CN1Cc2cc(OCCCNc3ccccn3)ccc2CC(CC(=O)O)C1=O (stereo unspecified)
5 | 25 | 53 | 0.003 | 72 | 3.8 | 0.0012 | CNc1cccc(CCOc2ccc3c(c2)CN(CC(F)(F)F)C(=O)[C@H](CC(=O)O)C3)n1
6 | 16 | 360 | 0.012 | 34 | 3.3 | 0.0009 | O=C(O)C[C@@H]1Cc2ccc(OCCCNc3ccccn3)cc2CN(CC(F)(F)F)C1=O

From ChEMBL document CHEMBL1133172, “Discovery of orally active nonpeptide vitronectin receptor antagonists based on a 2-benzazepine Gly-Asp mimetic” (J Med Chem, 2000)
